Only some compounds are listed: those with a hit (about 5.6% of all), similar ones and a draw of the others.
UPR XBP1 act = adaptive UPR (XBP1) activation; activation, % at 20 µM; actives 0.33% (n = 330,000); CHO-XBP1 luciferase reporter, IRE1-XBP1 UPR activation, luminescence; percent of tunicamycin response, DMSO as zero;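 active means versus positive control, 20 µM dose yields 30% or more activation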;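 further: 100% = tunicamycin at 10 µg/mL and 0% = DMSO only wells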
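Material – CHO cell line with stable XBP1 luciferase reporter · Buffer or medium – F12 plus 10% FBS · Compound – single point, 20 µM final compound, 1% DMSO · Schedule – 16-18 h cell attachment at 37 °C, then 6 h compound exposure · Signal – Steady-Glo luminescence read · Benchmarks – high control tunicamycin 10 µg/mL final, low control DMSO vehicle only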
UPR CHOP act = apoptotic UPR (CHOP) activation. CHO-CHOP luciferase reporter, luminescence; percent of tunicamycin response over DMSO baseline. activation, % at 10 µM. actives 0.34% (n = 330,000);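 active means at 10 µM dose, activation of 40% or more, normalized to positive control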;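 further: 100% = tunicamycin at 10 µg/mL and 0% = DMSO alone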
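System: CHO-CHOP luciferase reporter cell line | Buffer or medium: F12 medium containing 10% fetal bovine serum | Doses: One dose, 10 µM in 0.5% DMSO | Times: 6 h compound exposure at 37 °C after overnight seeding | Signal: Luciferase luminescence | Read-out: % activation vs tunicamycin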
NR3A LBD binder = NR3A (human) ligand-binding domain modulation; NR3A LBD differential scanning fluorimetry, Tm shift; 0% = protein alone, 100% = glycine-bound protein; Tm shift relative to glycine control, % at 25 µM; actives 2.5% (n = 340,000); AID 1259313;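 active means melting temperature shift of at least 10% of the positive control shift, at one fixed dose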
aDG glyco up = alpha-DG glycosylation activation. AID 624168. Pro5-aDG cells, alpha-DG glycosylation AlphaScreen (IIH6); 0% Pro5, 100% B10-LARGE cell signal. activation, % at 10 µM. actives 0.22% (n = 360,000);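 active means activation of at least 8% versus controls, or a plate z-score of at least 8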;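 further: Pro5 are CHO cells carrying HIG-tagged alpha-DG that lacks glycosylation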
CHOP inhibitor = inhibitors of CHOP induction in ER stress response; CHO-K1 CHOP-promoter luciferase, tunicamycin-induced, 15-18 h; inhibition, % at 10 µM; actives 3.8% (n = 220,000); AID 2732;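 active means compounds that reduced the stress-induced luciferase reporter signal by more than about 70% of percent inhibition, limit read from the data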;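 further: 0% = tunicamycin plus vehicle and 100% = wells without tunicamycin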
MPTP inh = permeability transition pore inhibition; isolated mouse mitochondria, Ca2+ swelling absorbance, 30 min; inhibition, % at 10 µM; actives 1.4% (n = 360,000); AID 602449;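 active means inhibition of 50% or more, scaled per plate between neutral and stimulator controls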;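 further: 0% = DMSO wells given calcium and 100% = 1 mM EGTA wells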
The depositor's hits bear a star; x = not tested or not shown.

SMILES | UPR XBP1 act | UPR CHOP act | NR3A LBD binder | aDG glyco up | CHOP inhibitor | MPTP inh
Cc1cc(C)cc(NC(=O)[C@H](Cc2c[nH]c3ccccc23)NC(=O)[C@@H]2Cc3ccccc3CN2)c1 | 24 | -1 | 2 | 0 | x | 11
Cc1ccc(S(=O)(=O)NCC(=O)OCC(=O)c2c(N)n(C)c(=O)n(C)c2=O)cc1 | -4 | -1 | -5 | 0 | 2 | -2
CC(C)(C)c1csc(NC(=O)c2cccs2)n1 | 4 | 5 | -1 | 0 | 71* | 8
CCCCCCCOC(=O)C[N+](C)(C)CCOC1CC2CCC1(C)C2(C)C (stereo not given) | x | x | -5 | 0 | 93* | 17
CCOC(OCC)c1cc2ccccc2cn1 | -2 | 1 | 2 | 0 | x | -2
COc1ccc(/C=N/c2oc(-c3ccccc3)cc2C#N)cc1OC | 3 | -1 | 37* | 0 | 20 | 3
CCN1N=C(c2ccccc2)Cn2c1nc1ccccc12 | 4 | -1 | 0 | 0 | 19 | -1
CC(C)Nc1ncnc2c1cnn2-c1ccc(Cl)cc1 | -4 | 0 | -5 | 0 | 75* | 30
CN(C(=O)c1ccc(Cl)c([N+](=O)[O-])c1)C1(C)CCS(=O)(=O)C1 (stereo not given) | -2 | -2 | x | 0 | x | -1
O=C(Nc1ccc([N+](=O)[O-])cc1)C(=O)Nc1cccc(C(=O)O)c1 | -7 | -10 | 0 | 0 | 102* | 1
Cc1ccnc(NC(=O)c2cccc(S(=O)(=O)N3CCN(c4ccccc4)CC3)c2)c1 | -5 | -3 | x | 0 | x | 1
CC(=O)c1cccc(NC(=O)/C=C/c2ccc([N+](=O)[O-])s2)c1 | x | x | 10* | 0 | 74* | 4
O=C(COC(=O)c1cncc(Br)c1)Nc1ccc(F)c(F)c1F | 2 | -1 | -1 | 0 | x | 0
COc1ccc(S(=O)(=O)N[C@@H](C)C(=O)OCC(=O)Nc2cc3oc4ccccc4c3cc2OC)cc1 | 2 | 7 | 25* | 0 | -16 | 2
C=C(C)COc1ccc(-c2nc(N)nc(C)c2-c2ccc(OC)cc2)c(O)c1 | -2 | 4 | -12 | 0 | 92* | 2
O=C1N(c2cccc(Cl)c2)C(c2ccc(Cl)cc2)N2CCCN12 (stereo not given) | -3 | 0 | 3 | 0 | 13 | 1
COc1ccccc1-c1nc(SCC(=O)Nc2cc(C)on2)c2c(=O)n(C)c(=O)n(C)c2n1 | 7 | 0 | 0 | 0 | x | -1
CC1(C)CC1C(=O)Nc1ccc([N+](=O)[O-])cc1Br (stereo not given) | 0 | 0 | 12* | 0 | -5 | 2
O=C(NCc1ccccc1)C(C1CC1)n1c(=O)c(-c2cc3ccccc3[nH]2)nc2ccccc21 (stereo not given) | x | x | x | 1 | x | 10
Cc1nn(-c2ccccc2Cl)c(Cl)c1/C=N/Nc1cccc(C(=O)O)c1 | -5 | -8 | 10* | 0 | 58 | 0
COc1cccc(N(C(=O)Cn2nnc(-c3cccs3)n2)C(C(=O)NC(C)C)c2ccc(C)o2)c1 (stereo not given) | -3 | -3 | 0 | 0 | 93* | -3
CCn1c(=O)c(C(=O)NNS(=O)(=O)c2ccc(Cl)cc2)c(O)c2ccccc21 | 0 | -1 | -5 | 0 | 84* | -30
COc1cc(/C=N/NC(=O)c2ccccc2O)ccc1OCC(=O)Nc1ccccc1 | -4 | 11 | 37* | 0 | x | -2
CCOc1ccc(CC(=O)NNC(=S)Nc2ccccc2)cc1Br | 0 | 1 | 13* | 0 | 8 | 0
CN1C(=O)/C(=C\c2ccccc2F)Sc2ccc(C(=O)NC3CCN(Cc4ccccc4)CC3)cc21 | -4 | -1 | -5 | 4 | x | 2
SMILES | UPR XBP1 act | UPR CHOP act | NR3A LBD binder | aDG glyco up | CHOP inhibitor | MPTP inh
O=C(Nc1ccccc1)Nc1cccc2cccnc12 | 4 | 6 | 13* | 0 | -7 | 5
COc1ccc(/C=N/OCC(=O)Nn2c(C)nc3ccccc3c2=O)cc1 | -3 | 1 | 1 | 0 | -1 | 2
C=CCn1c(-c2csc3c2CCC(C)C3)n[nH]c1=S (stereo not given) | 5 | 1 | 2 | 0 | 80* | 3
COc1ccc(CC(N)c2csc(Nc3nc(C)cnc3C)n2)cc1 (stereo not given) | x | x | x | 1 | x | 2
COc1cc(C(=O)OCC(=O)Nc2ccccc2)cc2c1OCCO2 | x | x | x | 0 | x | 0
CC(NC(=O)COc1ccccc1-c1ccccc1)c1ccccc1 (stereo not given) | -1 | -2 | 3 | 3 | 77* | 6
COc1ccc(NC(=O)Nc2ccc3c(c2)CCC3)cc1 | -1 | 5 | 14* | 0 | x | 0
O=C(NCCCl)NNc1c(Cl)cc(Cl)cc1Cl | 0 | 0 | 0 | 0 | 4 | -1
Brc1cccc(-c2cnco2)c1 | -2 | -1 | -1 | 0 | 4 | -1
O=C(O)c1cccc(N/N=C/c2sc(N3CCOCC3)nc2-c2ccccc2)c1 | -1 | 13 | 14* | 0 | -165 | -1
Cc1ccccc1-c1cc(=O)c2ccccc2o1 | 9 | 3 | -3 | 0 | x | 0
CC(C)c1ccc(/C=N/Nc2ccc(C(=O)O)cc2)cc1 | -8 | -11 | 4 | 0 | 84* | 2
COC(=O)CC1=NC(=O)CS1 | 0 | -3 | 11* | 0 | 14 | 0
Cc1c(Nc2cc(Cl)c3nonc3c2[N+](=O)[O-])c(=O)n(-c2ccccc2)n1C | -9 | -10 | -1 | 0 | 108* | 0
O=C(CSc1nc(-c2ccc(F)cc2)nc2c1Cc1ccccc1O2)Nc1cccc(C(=O)O)c1 | x | x | 19* | 0 | 21 | 0
O=C(NN=Cc1cc([N+](=O)[O-])ccc1O)c1cccc2ccccc12 | x | x | 1 | 1 | x | -1
O=C(Nc1cccc(O)c1)c1cc2nc(-c3ccccc3)cc(-c3ccccc3)n2n1 | 5 | 5 | 20* | 0 | 84* | -4
Cc1nc(N2CCc3ccccc3C2)[nH]c(=O)c1Cc1ccccc1 | -2 | -1 | 1 | 0 | 78* | 3
Nc1cc2c(cc1Cl)-c1ccccc1C2=NO | x | x | 34* | 0 | x | 2
Cc1nc2cc(C(=O)N3c4ccccc4CC3C)ccc2s1 (stereo not given) | 1 | 0 | -2 | 0 | -9 | 0
Cc1ccc2c(c1)c1c(n2CC(O)CNC(CO)(CO)CO)CCCC1 (stereo not given) | -3 | -1 | 0 | 0 | 11 | -2
Cc1ccc(SCCNC(=S)Nc2ccccc2)cc1 | 4 | -3 | 2 | 0 | 66 | 6
O=C(O)c1cccc(Nc2nc(-c3ccc([N+](=O)[O-])cc3)nc3ccccc23)c1 | -6 | -2 | 0 | 0 | x | 1
